ChEMBL document CHEMBL1137523, “Efficient one-pot synthesis of biologically active polysubstituted aromatic amines” (Bioorg Med Chem, 2007)
Converted amounts (≈) assume the structure as drawn. The source made the active and inactive calls. No cut-off for these calls is given here.

Assays:
[1] = tested on: L929; test: Growth inhibition of mouse L929 cells after 5 days by MTT assay; assay type: functional, cell-based; conditions: L929, 120 h
Outline: (§1)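 L-929 cells (DSMZ) were grown in DME with 10% newborn calf serum at 37 °C, 10% CO2, in humid air. In microtiter plates, a suspension of 50,000 cells/mL was added to a serial dilution of inhibitor (2:1 cell suspension to dilution). Metabolic activity per well was read by MTT after 5 days.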

[2] = tested on: L929; test: Growth inhibition of mouse L929 cells below 40 ug/mL after 5 days by MTT assay; assay type: functional, cell-based; outline: as §1
[3] = tested on: Potorous tridactylus; test: Effect on cell morphology in PtK2 potoroo cells assessed as changes in morphology at 50 ug/mL after 18 hrs

`CC(=O)c1ccc(NCc2ccccc2)cc1` was tested, and the IC50 [1] was 22 µg/mL (≈ 97.7 µM).

With `COc1ccc(N(CC(C)C)CC(C)C)cc1` the IC50 [1] was 25 µg/mL (≈ 106 µM).

In the case of `COc1ccc(N(Cc2ccc([N+](=O)[O-])cc2)Cc2ccccc2OC)cc1`, the IC50 [1] is reported as > 40 µg/mL.

In the case of `COc1ccc(N(Cc2ccccc2)Cc2ccccc2OC)cc1`, the Activity [2] is reported as “inactive” and the IC50 [1] is reported as > 40 µg/mL.

For `CCCCCCCCCNc1ccc(OC)cc1`, the IC50 [1] was 12 µg/mL (≈ 48.1 µM).

Compound `Cc1ccc(N(Cc2ccccc2)Cc2ccccc2)cc1` has an IC50 [1] of 11 µg/mL (≈ 38.3 µM).

`COc1ccc(NC(C)c2ccccc2)cc1` (stereo unspecified) was tested, and the IC50 [1] was 30 µg/mL (≈ 132 µM).

`Cc1ccc(NCc2ccccc2)cc1` [N-BENZYL-4-METHYLANILINE] was tested, and the Activity [2] was “inactive” and the IC50 [1] was > 40 µg/mL.

With `CCCCCCCCCN(CC(C)C)c1ccc(OC)cc1` the IC50 [1] was 20 µg/mL (≈ 65.5 µM).

`c1ccc(CNc2ccccn2)cc1` showed an IC50 [1] of 35 µg/mL (≈ 190 µM).

In the case of `COc1ccc(NCc2ccccc2OC)cc1`, the IC50 [1] is reported as 25 µg/mL (≈ 103 µM).

`Cc1ccc(N(Cc2ccccc2)CC(C)C)cc1` was tested, and the Activity [3] was “Active” and the IC50 [1] was 5 µg/mL (≈ 19.7 µM).

Work on `COc1ccc(NC(C)c2ccsc2)cc1` (stereo unspecified) yielded an IC50 [1] of 30 µg/mL (≈ 129 µM).

`COc1ccc(CNc2ccc(O)c([N+](=O)[O-])c2)cc1` gave an IC50 [1] of 20 µg/mL (≈ 72.9 µM).

`COc1ccc(N(Cc2ccccc2)CC(C)C)cc1` was tested, and the IC50 [1] was 10 µg/mL (≈ 37.1 µM).

In the case of `COc1ccc(N(Cc2ccc([N+](=O)[O-])cc2)CC(C)C)cc1`, the Activity [2] is reported as “inactive” and the IC50 [1] is reported as > 40 µg/mL.

With `COc1ccc(N(Cc2ccccc2OC)CC(C)C)cc1` the IC50 [1] was 15 µg/mL (≈ 50.1 µM).

In the case of `COc1ccc(N(Cc2ccccc2)Cc2ccc([N+](=O)[O-])cc2)cc1`, the IC50 [1] is reported as > 40 µg/mL.

With `COc1ccc(NCC(C)C)cc1` the Activity [2] was “inactive” and the IC50 [1] was > 40 µg/mL.

`COc1ccc(NC(C)c2ccco2)cc1` (stereo unspecified) showed an IC50 [1] of 40 µg/mL (≈ 184 µM).

In the case of `COc1ccc(NCc2ccc([N+](=O)[O-])cc2)cc1`, the IC50 [1] is reported as > 40 µg/mL.

`Cc1ccc(N(CC(C)C)CC(C)C)cc1` gave an IC50 [1] of 13 µg/mL (≈ 59.3 µM).

`O=C(O)Cc1ccc(NCc2ccccc2)cc1` was tested, and the IC50 [1] was > 40 µg/mL.

In the case of `COc1ccc(N(Cc2ccccc2)Cc2ccccc2)cc1`, the IC50 [1] is reported as 12 µg/mL (≈ 39.6 µM).

`O=[N+]([O-])c1cc(O)ccc1NCc1ccccc1` was tested, and the Activity [3] was “Active” and the IC50 [1] was 9 µg/mL (≈ 36.8 µM).
